Experimental findings from ChEMBL document CHEMBL4351006, “A new exploration towards aminothiazolquinolone oximes as potentially multi-targeting antibacterial agents: Design, synthesis and evaluation acting on microbes, DNA, HSA and topoisomerase IV” (Eur J Med Chem, 2019) are described below.

The test system of assay [1] is Staphylococcus aureus. As to the kind of experiment: Potentiation of cefixime-mediated antibacterial activity against Staphylococcus aureus assessed as cefixime MIC incubated for 24 hrs by two fold serial dilution method (reference value: 31.52 10^-3 mM). It counts as functional.
The test system of assay [2] is Staphylococcus aureus. Briefly: Potentiation of cefixime-mediated antibacterial activity against methicillin resistant Staphylococcus aureus N315 assessed as cefixime MIC incubated for 24 hrs by two fold serial dilution method (reference value: 31.52 10^-3 mM). It counts as functional. Conditions: N315, 24 h.
For assay [3], the system named is Candida albicans. Briefly: Potentiation of fluconazole-mediated antifungal activity against Candida albicans assessed as fluconazole MIC incubated for 24 hrs by two fold serial dilution method (reference value: 13.06 10^-3 mM). It is filed as functional.
Assay [4] concerns Klebsiella pneumoniae. As to the kind of experiment: Potentiation of cefixime-mediated antibacterial activity against Klebsiella pneumoniae assessed as cefixime MIC incubated for 24 hrs by two fold serial dilution method (reference value: 15.76 10^-3 mM). It counts as functional.
Assay [5] has as its system Candida tropicalis. As to the kind of experiment: Potentiation of fluconazole-mediated antifungal activity against Candida tropicalis assessed as fluconazole MIC incubated for 24 hrs by two fold serial dilution method (reference value: 26.12 10^-3 mM). It counts as functional.
Assay [6] has as its system Staphylococcus aureus. As to the kind of experiment: Antibacterial activity against Staphylococcus aureus ATCC 25923 assessed as reduction in bacterial cell viability incubated for 24 hrs by two fold serial dilution method. It counts as functional. Conditions: ATCC 25923, 24 h. The procedure, abridged: (§1)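 Broth two-fold serial dilution run to CLSI guidelines. Chloromycin, norfloxacin and fluconazole served as reference drugs.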

Assay [7] relates to Enterococcus faecalis. Briefly: Antibacterial activity against Enterococcus faecalis assessed as reduction in bacterial cell viability incubated for 24 hrs by two fold serial dilution method. It is filed as functional. Put shortly:
as §1

The subject of assay [8] is Staphylococcus aureus. Briefly: Antibacterial activity against methicillin resistant Staphylococcus aureus N315 assessed as reduction in bacterial cell viability incubated for 24 hrs by two fold serial dilution method. Particulars: N315, 24 h. It is filed as functional. Put shortly: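 MIC by two-fold serial dilution following CLSI, with chloromycin and norfloxacin as reference drugs.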

Assay [9] relates to Staphylococcus aureus. As to the kind of experiment: Antibacterial activity against methicillin resistant Staphylococcus aureus assessed as fold change after 16 serial passages at 0.5 times of MIC incubated for 12 hrs by sequential passaging method. It counts as functional.
The subject of assay [10] is Staphylococcus aureus. Briefly: Antibacterial activity against Staphylococcus aureus ATCC 29213 assessed as reduction in bacterial cell viability incubated for 24 hrs by two fold serial dilution method. It is filed as functional. Particulars: ATCC 29213, 24 h. Put shortly: as §1
For assay [11], the system named is Pseudomonas aeruginosa. As to the kind of experiment: Antibacterial activity against Pseudomonas aeruginosa assessed as reduction in bacterial cell viability incubated for 24 hrs by two fold serial dilution method. It is filed as functional. The procedure, abridged:
as §1

In assay [12] the test system is Escherichia coli. Briefly: Antibacterial activity against Escherichia coli ATCC 25922 assessed as reduction in bacterial cell viability incubated for 24 hrs by two fold serial dilution method. It is filed as functional. Conditions: ATCC 25922, 24 h. Put shortly: as §1
The test system of assay [13] is Escherichia coli. Briefly: Antibacterial activity against Escherichia coli assessed as reduction in bacterial cell viability incubated for 24 hrs by two fold serial dilution method. It counts as functional. Put shortly: as §1
Assay [14] has as its system Staphylococcus aureus. As to the kind of experiment: Antibacterial activity against Staphylococcus aureus assessed as reduction in bacterial cell viability incubated for 24 hrs by two fold serial dilution method. It counts as functional. Put shortly: as §1
The test system of assay [15] is Acinetobacter baumannii. As to the kind of experiment: Antibacterial activity against Acinetobacter baumannii assessed as reduction in bacterial cell viability incubated for 24 hrs by two fold serial dilution method. It counts as functional. The procedure, abridged:
as §1

The test system of assay [16] is Pseudomonas aeruginosa. As to the kind of experiment: Antibacterial activity against Pseudomonas aeruginosa ATCC 27853 assessed as reduction in bacterial cell viability incubated for 24 hrs by two fold serial dilution method. It is filed as functional. Conditions: ATCC 27853, 24 h. Put shortly: as §1
Assay [17] deals with Klebsiella pneumoniae. As to the kind of experiment: Antibacterial activity against Klebsiella pneumoniae assessed as reduction in bacterial cell viability incubated for 24 hrs by two fold serial dilution method. It counts as functional. Put shortly: as §1
In assay [18] the test system is Aspergillus fumigatus. Briefly: Antifungal activity against Aspergillus fumigatus assessed as reduction in fungal cell viability incubated for 24 hrs by two fold serial dilution method. It is filed as functional. The procedure, abridged:
as §1

The subject of assay [19] is Candida tropicalis. As to the kind of experiment: Antifungal activity against Candida tropicalis assessed as reduction in fungal cell viability incubated for 24 hrs by two fold serial dilution method. It counts as functional. The procedure, abridged: as §1
Assay [20] has as its system Candida albicans. As to the kind of experiment: Antifungal activity against Candida albicans ATCC 90023 assessed as reduction in fungal cell viability incubated for 24 hrs by two fold serial dilution method. It counts as functional. Conditions: ATCC 90023, 24 h. Put shortly:
as §1

The test system of assay [21] is Aspergillus fumigatus. As to the kind of experiment: Potency index, ratio of MIC of fluconazole to MIC of compound for antifungal activity against Aspergillus fumigatus assessed as reduction in […] incubated for 24 hrs by two fold serial dilution method. It counts as functional.
In assay [22] the test system is Candida albicans. As to the kind of experiment: Antifungal activity against Candida albicans assessed as reduction in fungal cell viability incubated for 24 hrs by two fold serial dilution method. It is filed as functional. Put shortly: as §1
The subject of assay [23] is Candida parapsilosis. As to the kind of experiment: Antifungal activity against Candida parapsilosis ATCC 22019 assessed as reduction in fungal cell viability incubated for 24 hrs by two fold serial dilution method. Conditions: Lodderomyces parapsilosis, ATCC 22019, 24 h.

As usually defined, the MIC is the smallest concentration in the dilution series that meets the test's criterion for growth inhibition.

Each structure is given as a SMILES string. Converted amounts (≈) assume the structure as drawn.

With `C=CC1=C(C(=O)O)N2C(=O)[C@@H](NC(=O)/C(=N\OCC(=O)O)c3csc(N)n3)[C@H]2SC1` [CEFIXIME], the MIC in assay [1] amounted to 7.88 µM; in assay [2] it was 3.94 µM; in [3], 3.26 µM; in assay [4], 7.88 µM; in [5], 26.1 µM.

Regarding `CCn1cc(C(=O)O)c(=O)c2cc(F)c(N3CCNCC3)cc21` [NORFLOXACIN], the MIC turned out to be 3 µM (≈ 0.958 µg/mL) in assay [6]; 13 µM (≈ 4.15 µg/mL) in [7]; 25 µM (≈ 7.98 µg/mL) in [8]; 3 µM (≈ 0.958 µg/mL) in [10]; 6 µM (≈ 1.92 µg/mL) in assay [11]; 25 µM (≈ 7.98 µg/mL) in [12]. In addition, the MIC was determined as 50 µM (≈ 16 µg/mL) in assay [13]; 6 µM (≈ 1.92 µg/mL) in assay [14]; 25 µM (≈ 7.98 µg/mL) in assay [15]; 2 µM (≈ 0.639 µg/mL) in assay [16]; 13 µM (≈ 4.15 µg/mL) in [17]. Further, in assay [9], the “fold change (FC)” value worked out at 16.

In the case of `CCn1cc(-c2csc(N)n2)c(=O)c2cc(F)c(N3CCN(C/C(C)=N/NC(N)=O)CC3)cc21`, the minimal inhibitory concentration (MIC) in [18] worked out at 263 µM (≈ 128 µg/mL); in assay [19], 132 µM (≈ 64.2 µg/mL); in [6], 132 µM (≈ 64.2 µg/mL); in assay [7], 526 µM (≈ 256 µg/mL); in assay [8], 66 µM (≈ 32.1 µg/mL); in assay [10], 263 µM (≈ 128 µg/mL). Besides, the MIC was 263 µM (≈ 128 µg/mL) in assay [11]; 263 µM (≈ 128 µg/mL) in assay [12]; 263 µM (≈ 128 µg/mL) in [13]; 263 µM (≈ 128 µg/mL) in assay [14]; 263 µM (≈ 128 µg/mL) in assay [15]; 132 µM (≈ 64.2 µg/mL) in [20]. In addition, the minimum inhibitory concentration (MIC) in assay [22] came out at 526 µM (≈ 256 µg/mL); in [16] it was 132 µM (≈ 64.2 µg/mL); in [23], 66 µM (≈ 32.1 µg/mL); in [17] it was 526 µM (≈ 256 µg/mL). For the same compound, the Ratio in assay [21] is given as 3.

For `CCn1cc(-c2csc(N)n2)c(=O)c2cc(N3CCN(C/C(=N/OC)c4ccc(F)cc4)CC3)c(Cl)cc21`, the MIC in assay [18] is 29 µM (≈ 16.1 µg/mL); in assay [19], 58 µM (≈ 32.2 µg/mL); in assay [6], 58 µM (≈ 32.2 µg/mL); in assay [7], 58 µM (≈ 32.2 µg/mL); in assay [8] it was 14 µM (≈ 7.77 µg/mL); in assay [10] it was 58 µM (≈ 32.2 µg/mL). Further, the minimal inhibitory concentration (MIC) stood at 461 µM (≈ 256 µg/mL) in assay [11]; 58 µM (≈ 32.2 µg/mL) in assay [12]; 14 µM (≈ 7.77 µg/mL) in assay [13]; 29 µM (≈ 16.1 µg/mL) in assay [14]; 115 µM (≈ 63.8 µg/mL) in assay [15]; 58 µM (≈ 32.2 µg/mL) in [20]. The minimal inhibitory concentration (MIC) in assay [22] came out at 231 µM (≈ 128 µg/mL); in assay [16], 58 µM (≈ 32.2 µg/mL); in assay [23], 58 µM (≈ 32.2 µg/mL); in [17], 231 µM (≈ 128 µg/mL).

Regarding `CCn1cc(-c2csc(N)n2)c(=O)c2cc(N3CCN(C/C(=N/OC)c4ccc(Cl)cc4)CC3)c(Cl)cc21`, the MIC came out at 448 µM (≈ 256 µg/mL) in [18]; 448 µM (≈ 256 µg/mL) in assay [19]; 224 µM (≈ 128 µg/mL) in [6]; 448 µM (≈ 256 µg/mL) in assay [7]; 224 µM (≈ 128 µg/mL) in [8]; 224 µM (≈ 128 µg/mL) in assay [10]. Further, the minimum inhibitory concentration (MIC) in assay [11] is 448 µM (≈ 256 µg/mL); in assay [12], 448 µM (≈ 256 µg/mL); in assay [13], 448 µM (≈ 256 µg/mL); in assay [14], 224 µM (≈ 128 µg/mL); in assay [15], 448 µM (≈ 256 µg/mL); in assay [20], 224 µM (≈ 128 µg/mL). In addition, the MIC in assay [22], in assay [16], in [23] and in assay [17] was 448 µM (≈ 256 µg/mL) throughout.

As to `CCn1cc(-c2csc(N)n2)c(=O)c2cc(F)c(N3CCN(C/C(=N/OC)c4ccc(F)cc4F)CC3)cc21`, the minimum inhibitory concentration (MIC) worked out at 460 µM (≈ 256 µg/mL) in assay [18]; 460 µM (≈ 256 µg/mL) in assay [19]; 460 µM (≈ 256 µg/mL) in [6]; 460 µM (≈ 256 µg/mL) in [7]; 230 µM (≈ 128 µg/mL) in [8]; 460 µM (≈ 256 µg/mL) in [10]. Besides, the MIC in assay [11], in assay [12], in assay [13], in [14], in [15] and in [20] was 460 µM (≈ 256 µg/mL) in each case. For the same compound, the MIC in [22] stood at 920 µM (≈ 512 µg/mL); in assay [16], 460 µM (≈ 256 µg/mL); in [23], 920 µM (≈ 512 µg/mL); in assay [17], 460 µM (≈ 256 µg/mL).
